The source made the active and inactive calls. The calls are words filed in the database; no cut-off is given here.
Key:
Histamine H2 receptor [1] = target: T1, Histamine H2 receptor (Homo sapiens, UniProt P25021); experiment: Antagonist activity at human histamine H2 receptor expressed in Sf9 cells coexpressing GsalphaS protein by steady-state GTPase assay; format: functional
How it was run: (§1)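 Antagonist-mode steady-state GTPase assay in Sf9 membranes: H1R coexpressed with RGS4; H2R as GsαS fusion; H3R coexpressed with Giα2/Gβ1γ2/RGS4; H4R as RGS19 fusion with Giα2/Gβ1γ2. […] MgCl2: H1R/H2R 1.0 mM, H3R/H4R 5.0 mM; H4R plus 100 mM NaCl. [γ-32P]GTP hydrolysis measured over 20 min at 25 °C. pKB from nonlinear sigmoidal fits; duplicate runs.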

Histamine H3 receptor [2] = target: T2, Histamine H3 receptor (Homo sapiens, UniProt Q9Y5N1); experiment: Antagonist activity at human histamine H3 receptor expressed in Sf9 cells coexpressing Gialpha-2-Gbeta-1-gamma-2 and RGS4 proteins protein by steady-state GTPase assay; format: functional; how it was run: as §1
Histamine H4 receptor [3] = target: T3, Histamine H4 receptor (Homo sapiens, UniProt Q9H3N8); experiment: Antagonist activity at human histamine H4 receptor expressed in Sf9 cells coexpressing RGS19 protein by steady-state GTPase assay; format: functional; how it was run: as §1
Histamine H2 receptor [4] = target: T1, Histamine H2 receptor; experiment: Agonist activity at human histamine H2 receptor expressed in Sf9 cells coexpressing GsalphaS protein at 1 mM by steady-state GTPase assay; format: functional
Histamine H2 receptor [5] = target: T1, Histamine H2 receptor; experiment: Agonist activity at human histamine H2 receptor expressed in Sf9 cells coexpressing GsalphaS protein by steady-state GTPase assay; format: functional
How it was run: (§2)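 Sf9 membranes (10-20 μg protein/tube), washed and resuspended in 10 mM Tris-HCl pH 7.4. H2R as hH2R-GsαS fusion; H3R coexpressed with Giα2, Gβ1γ2, RGS4; H4R as hH4R-RGS19 fusion with Giα2, Gβ1γ2. Buffer: 50 mM Tris/HCl pH 7.4, MgCl2 (H2R 1.0 mM; H3R/H4R 5.0 mM), 100 μM EDTA, 100 μM ATP, 100 nM GTP, 100 μM AppNHp, creatine phosphate/kinase, 0.2% BSA; H4R plus 100 mM NaCl.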

Histamine H1 receptor [6] = target: T4, Histamine H1 receptor (Homo sapiens, UniProt P35367); experiment: Antagonist activity at human histamine H1 receptor expressed in Sf9 cells coexpressing RGS4 by steady-state GTPase assay; format: functional; how it was run: as §1
Histamine H4 receptor [7] = target: T3, Histamine H4 receptor; experiment: Agonist activity at human histamine H4 receptor expressed in Sf9 cells coexpressing RGS19 protein by steady-state GTPase assay; format: functional; how it was run: as §2
Histamine H3 receptor [8] = target: T2, Histamine H3 receptor; experiment: Agonist activity at human histamine H3 receptor expressed in Sf9 cells coexpressing Gialpha-2-Gbeta-1-gamma-2 and RGS4 proteins protein by steady-state GTPase assay; format: functional; how it was run: as §2
Histamine H2 receptor [9] = target: T1, Histamine H2 receptor; experiment: Antagonist activity at human histamine H2 receptor expressed in Sf9 cells coexpressing GsalphaS protein by steady-state GTPase assay
Histamine H1 receptor [10] = target: T4, Histamine H1 receptor; experiment: Agonist activity at human histamine H1 receptor expressed in Sf9 cells coexpressing RGS4 by steady-state GTPase assay; format: functional
Homo sapiens [11] = species on record: Homo sapiens; experiment: Selectivity for human histamine H4 receptor over human histamine H3 receptor by steady-state GTPase assay
Histamine H1 receptor [12] = target: T4, Histamine H1 receptor; experiment: Displacement of [3H]mepyramine from human histamine H1 receptor expressed in Sf9 cells
How it was run: (§3)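 Competition binding on Sf9 membranes in 12.5 mM MgCl2, 1 mM EDTA, 75 mM Tris/HCl pH 7.4. Protein per tube: 50 μg (H1R, H3R), 120 μg (H4R), 250 μg (H2R). […] 60 min at 25 °C with shaking; PEI-treated GF/C filtration, cold washes, scintillation counting; one-site fits, duplicates.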

Histamine H2 receptor [13] = target: T1, Histamine H2 receptor; experiment: Displacement of [3H]tiotidine from human histamine H2 receptor expressed in Sf9 cells; how it was run: as §3
Histamine H3 receptor [14] = target: T2, Histamine H3 receptor; experiment: Displacement of [3H]N-alpah-methylhistamine from human histamine H3 receptor expressed in Sf9 cells; how it was run: as §3
Histamine H4 receptor [15] = target: T3, Histamine H4 receptor; experiment: Displacement of [3H]histamine from human histamine H4 receptor expressed in Sf9 cells; how it was run: as §3
Homo sapiens [16] = species on record: Homo sapiens; experiment: Selectivity for human histamine H4 receptor over human histamine H1 receptor by radioligand displacement assay
Homo sapiens [17] = species on record: Homo sapiens; experiment: Selectivity for human histamine H4 receptor over human histamine H2 receptor by radioligand displacement assay
Histamine H4 receptor [18] = target: T3, Histamine H4 receptor; experiment: Agonist activity at human histamine H4 receptor expressed in Sf9 cell membrane coexpressing RGS19 protein by steady-state GTPase assay; format: functional; how it was run: as §2

T2 sequence (Q9Y5N1 whole entry): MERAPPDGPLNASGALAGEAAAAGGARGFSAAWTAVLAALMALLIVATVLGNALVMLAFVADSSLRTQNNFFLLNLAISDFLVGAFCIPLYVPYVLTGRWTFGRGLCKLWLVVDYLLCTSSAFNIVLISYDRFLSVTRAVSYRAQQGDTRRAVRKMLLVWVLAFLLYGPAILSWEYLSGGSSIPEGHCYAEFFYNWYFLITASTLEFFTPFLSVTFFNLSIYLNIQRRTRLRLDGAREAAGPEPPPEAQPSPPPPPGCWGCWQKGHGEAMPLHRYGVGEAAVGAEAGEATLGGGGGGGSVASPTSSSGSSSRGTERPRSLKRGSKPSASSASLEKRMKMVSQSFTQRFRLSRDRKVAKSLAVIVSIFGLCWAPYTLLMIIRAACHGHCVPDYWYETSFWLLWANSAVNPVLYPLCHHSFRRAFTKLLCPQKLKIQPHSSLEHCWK
T4 sequence (P35367 whole entry): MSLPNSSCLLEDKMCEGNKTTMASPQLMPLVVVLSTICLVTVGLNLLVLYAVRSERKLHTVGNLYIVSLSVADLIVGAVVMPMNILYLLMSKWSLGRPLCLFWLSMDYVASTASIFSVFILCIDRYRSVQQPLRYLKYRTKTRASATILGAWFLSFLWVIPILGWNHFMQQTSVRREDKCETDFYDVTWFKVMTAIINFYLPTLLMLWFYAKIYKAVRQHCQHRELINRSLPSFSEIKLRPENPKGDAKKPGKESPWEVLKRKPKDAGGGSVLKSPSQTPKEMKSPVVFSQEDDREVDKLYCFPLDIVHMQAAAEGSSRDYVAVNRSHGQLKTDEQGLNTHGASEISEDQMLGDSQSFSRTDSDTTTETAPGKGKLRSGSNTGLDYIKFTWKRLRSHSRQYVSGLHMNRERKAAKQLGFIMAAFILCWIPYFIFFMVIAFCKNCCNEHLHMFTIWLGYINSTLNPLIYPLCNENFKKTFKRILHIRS
T3 sequence (Q9H3N8 whole entry): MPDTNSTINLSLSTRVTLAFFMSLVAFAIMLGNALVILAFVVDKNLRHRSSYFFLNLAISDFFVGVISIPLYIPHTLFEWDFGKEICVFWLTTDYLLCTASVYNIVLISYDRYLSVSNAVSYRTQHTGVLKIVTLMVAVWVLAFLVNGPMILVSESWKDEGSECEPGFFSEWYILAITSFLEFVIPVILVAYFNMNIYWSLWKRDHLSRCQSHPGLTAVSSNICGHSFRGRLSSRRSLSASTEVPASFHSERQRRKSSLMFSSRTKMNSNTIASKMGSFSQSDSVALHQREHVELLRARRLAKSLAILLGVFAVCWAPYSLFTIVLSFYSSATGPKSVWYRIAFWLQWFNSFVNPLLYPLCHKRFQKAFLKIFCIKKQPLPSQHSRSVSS
T1 sequence (P25021 whole entry, the tested form may be a part): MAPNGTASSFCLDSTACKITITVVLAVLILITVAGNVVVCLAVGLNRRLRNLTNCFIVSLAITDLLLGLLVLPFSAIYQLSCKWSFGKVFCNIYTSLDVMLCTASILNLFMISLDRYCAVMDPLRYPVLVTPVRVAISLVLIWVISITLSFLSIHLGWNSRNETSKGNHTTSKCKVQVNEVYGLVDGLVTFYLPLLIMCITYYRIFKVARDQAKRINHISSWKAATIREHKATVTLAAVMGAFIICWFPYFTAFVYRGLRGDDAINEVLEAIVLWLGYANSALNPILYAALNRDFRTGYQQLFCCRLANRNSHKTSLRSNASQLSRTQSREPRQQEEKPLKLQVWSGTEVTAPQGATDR

Row | SMILES | pKb (Histamine H2 receptor [1]) | pKb (Histamine H3 receptor [2]) | pKb (Histamine H4 receptor [3]) | EC50 (Histamine H4 receptor [7]) [nM] | also measured
1 | CN/C(=N\C#N)NCCCCCc1c[nH]cn1 | 5.66 | 6.38 | 6.54 |  | 
2 | N#C/N=C(/NCCCc1c[nH]cn1)NCCc1c[nH]c2ccccc12 | < 5 |  | 5.37 |  | Activity (Histamine H2 receptor [4]): inactive
3 | NC(=O)/N=C(/NCCCc1ccccc1)NCCc1c[nH]cn1 |  | 8.42 | 5.89 |  | EC50 (Histamine H2 receptor [5]): 2000 nM; pKb (Histamine H1 receptor [6]): < 5
4 | NC(=O)/N=C(\NCCCCc1c[nH]cn1)NCCCc1ccccc1 |  | 6.44 | 7.07 |  | Activity (Histamine H4 receptor [7]): inactive
5 | N#C/N=C(/NCCc1c[nH]cn1)NCCC(c1ccccc1)c1ccccc1 | < 5 |  | < 5 |  | 
6 | N#C/N=C(/NCCCc1c[nH]cn1)NCCCC1CCCCC1 | < 5 |  | 5.82 |  | 
7 | CC(C)N/C(=N\C#N)NCCCCc1c[nH]cn1 | < 5 | 5.49 |  | 331 | pKb (Histamine H1 receptor [6]): < 5
8 | CC(CCNC(=NCCCCc1cnc[nH]1)NC#N)c1ccccc1 (centres undefined) |  |  |  | 141 | 
9 | NC(=O)NC(=NCCCc1cnc[nH]1)NCCCc1ccccc1 |  |  |  |  | EC50 (Histamine H2 receptor [5]): 646 nM
10 | N#C/N=C(/NCCCc1c[nH]cn1)NCCC(c1ccccc1)c1ccccc1 | < 5 |  | < 5 |  | 
11 | N#C/N=C(/NCCCc1c[nH]cn1)NCCc1ccccc1 | < 5 |  | 5.32 |  | Activity (Histamine H2 receptor [4]): inactive
12 | N#CNC(N)=NCCCCc1cnc[nH]1 |  |  |  | 170 | EC50 (Histamine H3 receptor [8]): 251 nM
13 | N#C/N=C(/NCCCCc1c[nH]cn1)NCCCc1cccnc1 | 5.92 | 6.19 |  | 1200 | 
14 | CN/C(=N\C#N)NCCCCc1c[nH]cn1 | < 5 | 5.68 |  | 955 | pKb (Histamine H1 receptor [6]): < 5
15 | N#C/N=C(\NCCCCc1ccccc1)NCCCCc1c[nH]cn1 | 5.03 | 5.54 | 6.34 |  | 
16 | N#CNC(=NCCCCc1cnc[nH]1)NCCCc1ccccc1 |  |  |  | 151 | 
17 | N#C/N=C(\NCCCCc1ccccc1)NCCCc1c[nH]cn1 | 5.03 |  | 5.22 |  | EC50 (Histamine H2 receptor [5]): 8910 nM
18 | CCN/C(=N/C#N)NCCCCCc1c[nH]cn1 | 5.37 | 6.92 | 6.47 |  | 
19 | Cc1[nH]cnc1CSCCN/C(=N/C#N)NCCC(c1ccccc1)c1ccccc1 |  |  |  | > 10000 | pKb (Histamine H2 receptor [9]): 5.8
20 | N#C/N=C(\NCCc1ccccc1)NCCc1c[nH]cn1 |  |  | 5.18 |  | Activity (Histamine H2 receptor [4]): inactive
21 | Cc1[nH]cnc1CSCCN/C(=N\C#N)NCCCc1ccccc1 | 5.74 |  | < 5 |  | 
22 | N#C/N=C(/NCCCc1c[nH]cn1)NCCSc1ccccc1 | < 5 |  |  | 1290 | EC50 (Histamine H2 receptor [5]): 7240 nM
23 | N#C/N=C(/NCCCCCc1c[nH]cn1)NCCCc1ccccc1 | 5.28 | 6.55 | 6.96 |  | 
24 | N#C/N=C(\NCCCc1ccccc1)NCCCc1c[nH]cn1 | 5.25 | 5.72 |  | 759 | EC50 (Histamine H2 receptor [5]): 14100 nM
25 | Cc1nc[nH]c1CCN [4-METHYLHISTAMINE] |  |  |  | 70.8 | EC50 (Histamine H1 receptor [10]): 15800 nM; EC50 (Histamine H2 receptor [5]): 2880 nM; Activity (Histamine H2 receptor [4]): inactive
26 | N#CNC(=NCCCCc1cnc[nH]1)NCCCc1ccncc1 |  |  |  | 2570 | 
27 | N#C/N=C(/NCCCCc1c[nH]cn1)NCCSc1ccccc1 | < 5 | 6 |  | 33.9 | pKb (Histamine H1 receptor [6]): < 5; Selectivity ratio (Homo sapiens [11]): 30; Ki (Histamine H1 receptor [12]): 25700 nM; Ki (Histamine H2 receptor [13]): 4070 nM; Ki (Histamine H3 receptor [14]): 525 nM; Ki (Histamine H4 receptor [15]): 57.5 nM; Selectivity ratio (Homo sapiens [16]): 450; Selectivity ratio (Homo sapiens [17]): 70; Activity (Histamine H4 receptor [18]): > 10 nM
28 | N#C/N=C(/NCCCc1ccccc1)NCCc1c[nH]cn1 |  | 5.18 | < 5 |  | EC50 (Histamine H2 receptor [5]): > 10000 nM; pKb (Histamine H1 receptor [6]): < 5
